Data on one molecule can be found in ChEMBL document CHEMBL4270646, “Novel antimalarial chloroquine- and primaquine-quinoxaline 1,4-di-N-oxide hybrids: Design, synthesis, Plasmodium life cycle stage profile, and preliminary toxicity studies” (Eur J Med Chem, 2018).

The test system of the assay is Plasmodium berghei. Nature of the assay: Antiplasmodial activity against GFP-expressing gametocytes of Plasmodium berghei sporozoites in Anopheles stephensi mosquitoes feeded on blood from infected Swiss mouse assessed as reduction in number of oocysts in mosquito midgut at 100 mg/kg, ip pretreated for 1.5 hrs followed by blood feeding of mosquito and measured at 8 days post mosquitoes infection by fluorescence microscopic method relative to control. Type of assay: functional. On the set-up: scale not given: the % may be the effect or the level left. In short, it runs like this:
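Swiss mice (female, 6 weeks) infected i.p. with PbGFP-infected red cells (200 µL, 3000 parasites/µL). Gametocytes monitored 4 days by Giemsa smear and exflagellation. Hybrid given i.p. at 100 mg/kg in DMSO 1.5 h before A. stephensi fed 1 h on mice with 1% gametocytes. Controls were untreated and DMSO-treated mice. Thirty mosquitoes per group dissected after 8 days. Midgut oocysts counted by fluorescence microscopy against control mosquitoes taken as 100%.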

Turning to `COc1cc(NC(C)CCCNC(=O)c2c(C)[n+]([O-])c3ccccc3[n+]2[O-])c2ncccc2c1` (stereo unspecified), the Activity came to 92%.
